Source: ChEMBL document CHEMBL2331324, “Synthesis and biological evaluation of guanidino analogues of roscovitine” (Eur J Med Chem, 2013)

Columns and labels:
[1] = target: Aurora kinase A/B (Homo sapiens) (UniProt Q96GD4+O14965); experiment: Activity at Aurora kinase A/B in human MCF7 cells assessed as histone H3 phosphorylation at Ser10 at 100 uM after 24 hrs by flow cytometry relative to untreated control; type: cell-based
Method in brief: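 Flow cytometry on MCF7 cells exposed 24 h to 100 µM. About one million cells fixed in 90% methanol, rehydrated, and labelled with primary antibody to pH3 Ser10, then an Alexa Fluor 488 secondary. Alexa read at 488/525 nm (ex/em). The value is the fraction of pH3-positive cells in treated cultures divided by that in untreated control.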

MCF7 [2] = experiment: Cytotoxicity against human MCF7 cells assessed as inhibition of cell viability after 72 hrs by calcien AM dye based fluorescence analysis; type: functional; conditions: MCF7, 72 h
Method in brief: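 MCF7 cells grown in DMEM with 10% FBS, 2 mM glutamine, penicillin and streptomycin at 37 °C and 5% CO2. About 10,000 cells per well, left 4 h, then a concentration range added in triplicate, DMSO ≤0.5% final. After 72 h, 1 µg/ml calcein AM (final) for 1 h; fluorescence read at 485/538 nm. Viability given as % of control; IC50 read graphically from dose-response curves; mean of ≥3 independent experiments.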

MCF7 [3] = experiment: Cell cycle arrest in human MCF7 cells assessed as accumulation of cells in G2+M phase at 100 uM after 24 hrs by propidium iodide staining based flow cytometry relative to untreated control; type: functional
Method in brief: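 Flow cytometry on MCF7 cells given 100 µM for 24 h. About one million cells fixed in 90% methanol and rehydrated. DNA stained with propidium iodide, read at 488/575 nm (ex/em). The value is the G2+M fraction of treated cells divided by the G2+M fraction of untreated control cells.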

[4] = target: Cyclin-dependent kinase 1/cyclin B1 (Homo sapiens, UniProt P06493); experiment: Inhibition of recombinant CDK1/cyclin B (unknown origin) using histone H1 as substrate in presence of [gamma-33P]ATP; type: protein-complex assay
[5] = target: Cyclin-dependent kinase 2/cyclin E1 (Homo sapiens, UniProt P24941); experiment: Inhibition of recombinant CDK2/cyclin E (unknown origin) using histone H1 as substrate in presence of [gamma-33P]ATP; type: protein-complex assay
[6] = target: Cyclin-dependent kinase 1/cyclin B1 (Homo sapiens) (UniProt P06493+P14635); experiment: Ratio of compound IC50 to roscovitine IC50 for recombinant CDK1/cyclin B (unknown origin); type: protein-complex assay
[7] = target: Cyclin-dependent kinase 2/cyclin E1 (Homo sapiens) (UniProt P24864+P24941); experiment: Ratio of compound IC50 to roscovitine IC50 for recombinant CDK2/cyclin E (unknown origin); type: protein-complex assay
MCF7 [8] = experiment: Ratio of compound IC50 to roscovitine IC50 for human MCF7 cells after 72 hrs by calcien AM dye based fluorescence analysis; type: functional

Sequence of Cyclin-dependent kinase 1/cyclin B1 (P06493 whole entry): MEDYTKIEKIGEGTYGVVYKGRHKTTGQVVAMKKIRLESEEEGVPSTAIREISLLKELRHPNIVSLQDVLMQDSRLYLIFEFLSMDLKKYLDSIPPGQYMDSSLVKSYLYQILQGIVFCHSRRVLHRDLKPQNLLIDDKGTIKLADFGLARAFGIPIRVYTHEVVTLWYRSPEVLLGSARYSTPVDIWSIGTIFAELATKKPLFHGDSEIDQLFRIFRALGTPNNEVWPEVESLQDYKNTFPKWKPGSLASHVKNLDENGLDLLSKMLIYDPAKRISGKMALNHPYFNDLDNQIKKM
Sequence of Cyclin-dependent kinase 1/cyclin B1 (P14635 whole entry, further chain): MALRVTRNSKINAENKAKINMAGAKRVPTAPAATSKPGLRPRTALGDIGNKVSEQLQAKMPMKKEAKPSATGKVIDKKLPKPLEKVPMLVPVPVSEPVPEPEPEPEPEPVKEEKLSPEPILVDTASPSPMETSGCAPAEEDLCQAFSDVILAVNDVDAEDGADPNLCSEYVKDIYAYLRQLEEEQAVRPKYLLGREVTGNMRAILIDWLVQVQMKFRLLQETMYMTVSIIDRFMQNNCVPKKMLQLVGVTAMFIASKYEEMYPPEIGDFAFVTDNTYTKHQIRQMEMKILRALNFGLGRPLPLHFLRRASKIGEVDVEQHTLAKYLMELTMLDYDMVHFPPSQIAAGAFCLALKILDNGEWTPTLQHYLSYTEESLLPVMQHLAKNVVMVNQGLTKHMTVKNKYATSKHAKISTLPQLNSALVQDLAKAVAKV
Sequence of Aurora kinase A/B (Homo sapiens) (O14965 whole entry, looked up): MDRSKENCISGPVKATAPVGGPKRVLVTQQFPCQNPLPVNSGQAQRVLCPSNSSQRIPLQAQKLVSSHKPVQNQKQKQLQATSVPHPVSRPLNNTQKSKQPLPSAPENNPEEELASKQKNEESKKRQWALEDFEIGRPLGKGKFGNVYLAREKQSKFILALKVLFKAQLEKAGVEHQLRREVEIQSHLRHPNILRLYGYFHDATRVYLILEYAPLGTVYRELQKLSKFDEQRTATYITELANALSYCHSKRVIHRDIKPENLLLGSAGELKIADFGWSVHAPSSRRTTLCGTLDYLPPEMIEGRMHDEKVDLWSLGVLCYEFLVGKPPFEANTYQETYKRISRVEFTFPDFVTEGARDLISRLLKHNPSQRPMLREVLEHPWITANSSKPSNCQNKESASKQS
Sequence of Aurora kinase A/B (Homo sapiens) (Q96GD4 whole entry, looked up): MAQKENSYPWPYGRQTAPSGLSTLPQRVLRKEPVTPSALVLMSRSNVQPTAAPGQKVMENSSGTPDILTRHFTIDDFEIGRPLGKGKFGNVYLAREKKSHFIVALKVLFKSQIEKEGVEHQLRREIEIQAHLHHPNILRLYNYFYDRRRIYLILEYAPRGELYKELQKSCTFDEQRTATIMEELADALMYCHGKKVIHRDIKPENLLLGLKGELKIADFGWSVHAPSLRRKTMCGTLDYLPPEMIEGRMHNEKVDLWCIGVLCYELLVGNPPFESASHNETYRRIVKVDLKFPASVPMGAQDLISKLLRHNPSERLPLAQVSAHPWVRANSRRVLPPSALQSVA
Sequence of Cyclin-dependent kinase 1/cyclin B1 (Homo sapiens) (P06493 whole entry, looked up): as the sequence (P06493 whole entry) above
Sequence of Cyclin-dependent kinase 1/cyclin B1 (Homo sapiens) (P14635 whole entry, looked up): as the sequence (P14635 whole entry, further chain) above

In the case of `Cn1cnc2c(NC(=N)N)nc(N)nc21`, the Ratio [1] is reported as 0.81, the IC50 (MCF7 [2]) is reported as greater than 100 µM and the Ratio (MCF7 [3]) is reported as 1.5. For the same molecule, the IC50 [4] was 38.2 µM and the IC50 [5] was 6.8 µM.
`CC(C)n1cnc2c(NC(=N)N)nc(NCCCCCCO)nc21` was tested, and the Ratio [1] was 0.33, the IC50 (MCF7 [2]) was 5.2 µM and the Ratio (MCF7 [3]) was 2. For the same molecule, the IC50 [4] was 4.2 µM and the IC50 [5] was 1.6 µM.
Molecule `CC(C)n1cnc2c(N)nc(N)nc21` has an IC50 (MCF7 [2]) greater than 100 µM, a Ratio (MCF7 [3]) of 0.9 and an IC50 [4] of 64.9 µM. For the same molecule, the IC50 [5] was 22.2 µM.
Work on `CC[C@H](N)COc1nc(NC(=N)N)c2ncn(C(C)C)c2n1` yielded a Ratio [1] of 0.07, an IC50 (MCF7 [2]) of 16.3 µM and a Ratio (MCF7 [3]) of 1.5. The IC50 [4] was 8.1 µM and the IC50 [5] was 6.2 µM.
Molecule `CC(C)n1cnc2c(NC(=N)N)nc(NC3CC3)nc21` has a Ratio [1] of 0.17, an IC50 (MCF7 [2]) of 5.4 µM and a Ratio (MCF7 [3]) of 2.4. It also gave an IC50 [4] of 6.4 µM and an IC50 [5] of 0.5 µM.
`CC(C)n1cnc2c(NC(=N)N)nc(N)nc21` was tested, and the Ratio [1] was 0.18, the IC50 (MCF7 [2]) was 97.2 µM and the Ratio IC50 [6] was 5. It also gave a Ratio IC50 [7] of 5, a Ratio (MCF7 [3]) of 2 and an IC50 [4] of 14.8 µM. The “Ratio IC50” value (MCF7 [8]) was 4 and the IC50 [5] was 1.3 µM.
With `CC(C)[C@@H](N)COc1nc(NC(=N)N)c2ncn(C(C)C)c2n1` the Ratio [1] was 0.39, the IC50 (MCF7 [2]) was 79.4 µM and the Ratio (MCF7 [3]) was 2.1. The IC50 [4] was 15.6 µM and the IC50 [5] was 8 µM.
In the case of `CCn1cnc2c(NC(=N)N)nc(N)nc21`, the Ratio [1] is reported as 0.1, the IC50 (MCF7 [2]) is reported as 54.3 µM and the Ratio IC50 [6] is reported as 5. The Ratio IC50 [7] was 5, the Ratio (MCF7 [3]) was 1.6 and the IC50 [4] was 12.6 µM. The “Ratio IC50” value (MCF7 [8]) was 2 and the IC50 [5] was 1.7 µM.
With `N=C(N)Nc1nc(N)nc2c1ncn2CC(F)(F)F` the IC50 (MCF7 [2]) was greater than 100 µM, the Ratio (MCF7 [3]) was 0.8 and the IC50 [4] was greater than 100 µM. For the same molecule, the IC50 [5] was greater than 100 µM.
For `N=C(N)Nc1nc(N)nc2c1ncn2CCO`, the IC50 (MCF7 [2]) was greater than 100 µM, the Ratio (MCF7 [3]) was 0.9 and the IC50 [4] was greater than 100 µM. The IC50 [5] was greater than 100 µM.
Molecule `CCn1cnc2c(N)nc(N)nc21` has an IC50 (MCF7 [2]) greater than 100 µM, a Ratio (MCF7 [3]) of 1.2 and an IC50 [4] of 37.5 µM. It also gave an IC50 [5] of 7.9 µM.
In the case of `N=C(N)Nc1nc(N)nc2c1ncn2CCN`, the IC50 (MCF7 [2]) is reported as greater than 100 µM, the Ratio (MCF7 [3]) is reported as 1 and the IC50 [4] is reported as greater than 50 µM. It also gave an IC50 [5] greater than 100 µM.
For `CC[C@H](CO)Nc1nc(NCc2ccccc2)c2ncn(C(C)C)c2n1` [SELICICLIB], the IC50 (MCF7 [2]) was 20.2 µM.
In the case of `Cn1cnc2c(NC(=N)N)ncnc21`, the IC50 (MCF7 [2]) is reported as greater than 100 µM, the Ratio (MCF7 [3]) is reported as 1 and the IC50 [4] is reported as greater than 100 µM. The IC50 [5] was greater than 100 µM.
`CC(C)n1cnc2c(NC(=N)N)nc(OC[C@H]3CCCN3)nc21` was tested, and the IC50 (MCF7 [2]) was greater than 100 µM, the Ratio (MCF7 [3]) was 1.3 and the IC50 [4] was 81.5 µM. For the same molecule, the IC50 [5] was 23.6 µM.
In the case of `CC(C)n1cnc2c(NC(=N)N)nc(N3CCC[C@H]3CO)nc21`, the Ratio [1] is reported as 0.11, the IC50 (MCF7 [2]) is reported as 6.2 µM and the Ratio (MCF7 [3]) is reported as 1.7. It also gave an IC50 [4] of 1.5 µM and an IC50 [5] of 0.16 µM.
With `CC(C)[C@@H](CO)Nc1nc(NC(=N)N)c2ncn(C(C)C)c2n1` the Ratio [1] was 0.09, the IC50 (MCF7 [2]) was 2.1 µM and the Ratio (MCF7 [3]) was 1.8. The IC50 [4] was 1.1 µM and the IC50 [5] was 0.071 µM.
In the case of `[N-]=[N+]=NCCn1cnc2c(NC(=N)N)nc(N)nc21`, the IC50 (MCF7 [2]) is reported as greater than 100 µM, the Ratio (MCF7 [3]) is reported as 1.4 and the IC50 [4] is reported as greater than 100 µM. It also gave an IC50 [5] of 74.9 µM.
For `CC(C)n1cnc2c(NC(=N)N)nc(NCCO)nc21`, the Ratio [1] was 0.15, the IC50 (MCF7 [2]) was 12.4 µM and the Ratio (MCF7 [3]) was 2.9. It also gave an IC50 [4] of 15.1 µM and an IC50 [5] of 0.82 µM.
Molecule `CC(C)n1cnc2c(NC(=N)N)nc(NCCCO)nc21` has a Ratio [1] of 0.18, an IC50 (MCF7 [2]) of 8.8 µM and a Ratio (MCF7 [3]) of 2.5. The IC50 [4] was 4.1 µM and the IC50 [5] was 0.18 µM.
`CC(C)[C@H](CO)Nc1nc(NC(=N)N)c2ncn(C(C)C)c2n1` gave a Ratio [1] of 0.13, an IC50 (MCF7 [2]) of 10.5 µM and a Ratio (MCF7 [3]) of 2.3. The IC50 [4] was 2 µM and the IC50 [5] was 0.14 µM.
For `CC(C)Cn1cnc2c(NC(=N)N)nc(N)nc21`, the Ratio [1] was 7, the IC50 (MCF7 [2]) was 96.6 µM and the Ratio (MCF7 [3]) was 3.5. It also gave an IC50 [4] greater than 100 µM and an IC50 [5] of 66.5 µM.
With `CC(C)[C@H](N)COc1nc(NC(=N)N)c2ncn(C(C)C)c2n1` the Ratio [1] was 0.09, the IC50 (MCF7 [2]) was 3.4 µM and the Ratio (MCF7 [3]) was 1.7. For the same molecule, the IC50 [4] was 1.1 µM and the IC50 [5] was 1.8 µM.
In the case of `CC(C)n1cnc2c(NC(=N)N)nc(N3CCC[C@@H]3CO)nc21`, the Ratio [1] is reported as 0.1, the IC50 (MCF7 [2]) is reported as 20.4 µM and the Ratio (MCF7 [3]) is reported as 2. It also gave an IC50 [4] of 6.2 µM and an IC50 [5] of 0.67 µM.
`CC[C@@H](N)COc1nc(NC(=N)N)c2ncn(C(C)C)c2n1` showed a Ratio [1] of 1.08, an IC50 (MCF7 [2]) greater than 100 µM and a Ratio (MCF7 [3]) of 0.8. It also gave an IC50 [4] of 47.6 µM and an IC50 [5] of 13.3 µM.
Molecule `CCCn1cnc2c(NC(=N)N)nc(N)nc21` has a Ratio [1] of 6.71, an IC50 (MCF7 [2]) of 36.5 µM and a Ratio (MCF7 [3]) of 4. It also gave an IC50 [4] of 55.9 µM and an IC50 [5] of 10.7 µM.
`CN(C)c1nc(N)nc2c1ncn2CCN=[N+]=[N-]` gave an IC50 (MCF7 [2]) greater than 100 µM, a Ratio (MCF7 [3]) of 1 and an IC50 [4] greater than 100 µM. For the same molecule, the IC50 [5] was greater than 100 µM.
Work on `CC(C)n1cnc2c(NC(=N)N)nc(OC[C@@H]3CCCN3)nc21` yielded a Ratio [1] of 0.8, an IC50 (MCF7 [2]) greater than 100 µM and a Ratio (MCF7 [3]) of 1.7. It also gave an IC50 [4] greater than 100 µM and an IC50 [5] of 25.2 µM.
